Measurements taken from ChEMBL document CHEMBL1152918, “Simplexins A-I, eunicellin-based diterpenoids from the soft coral Klyxum simplex” (2009).
In brackets after ≈: the same amount, converted by molar mass. Activity calls are given as the source filed them. No cut-off for these calls is given here.

Columns and labels:
Format in all cases: functional
[1] = test system: HEp-2; experiment: Cytotoxicity against human Hep2 cells by MTT assay; conditions: read-out: ED50 (the source's name)
[2] = test system: HeLa; experiment: Cytotoxicity against human HeLa cells by MTT assay; conditions: read-out: ED50 (the source's name)
[3] = test system: RAW264.7; experiment: Antiinflammatory activity against LPS-stimulated mouse RAW264.7 cells assessed as reduction in COX-2 level at 10 uM relative to control
Outline: (§1)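 Immunoblot measured iNOS and COX-2 protein levels in RAW264.7 macrophages stimulated with LPS and treated at 10 μM. Levels are expressed as a percentage of cells given LPS alone.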

[4] = test system: Daoy; experiment: Cytotoxicity against human DaOY cells by MTT assay; conditions: read-out: ED50 (the source's name)
[5] = test system: RAW264.7; experiment: Antiinflammatory activity against LPS-stimulated mouse RAW264.7 cells assessed as reduction in iNOS level at 10 uM relative to control; parameters: scale not given: the % may be the effect or the level left; outline: as §1
[6] = test system: MCF7; experiment: Cytotoxicity against human MCF7 cells by MTT assay; conditions: read-out: ED50 (the source's name)

## C=C1C[C@H]2O[C@H]([C@H]3[C@@H]2[C@](C)(OC(C)=O)CC[C@@H]3C(C)C)[C@](C)(OC(=O)CCC)CC[C@@H]1O [SIMPLEXIN A]
[1]
  EC50: 12.1 µg/mL (≈ 26.9 µM)
[2]
  EC50: > 20 µg/mL
[3]
  Activity: inactive
[4]
  EC50: 10.4 µg/mL (≈ 23 µM)
[5]
  Activity: 15.9%
[6]
  EC50: 12.1 µg/mL (≈ 26.8 µM)

## CCCC(=O)O[C@]1(C)CC[C@H](O)[C@@](C)(O)C[C@H]2O[C@@H]1[C@H]1[C@@H]2[C@](C)(OC(C)=O)CC[C@@H]1C(C)C [SIMPLEXIN B]
[1]
  EC50: > 20 µg/mL
[2]
  EC50: > 20 µg/mL
[4]
  EC50: > 20 µg/mL
[6]
  EC50: > 20 µg/mL

## CCCC(=O)O[C@H]1[C@H](C(C)C)[C@@H]2[C@@H]([C@H]3C[C@](C)(O)[C@@H](OC(C)=O)CC[C@@](C)(OC(=O)CCC)[C@@H]2O3)[C@](C)(O)[C@@H]1OC(C)=O [SIMPLEXIN C]
[1]
  EC50: > 20 µg/mL
[2]
  EC50: > 20 µg/mL
[4]
  EC50: > 20 µg/mL
[6]
  EC50: > 20 µg/mL

## CCCC(=O)O[C@H]1[C@H](C(C)C)[C@@H]2[C@@H]([C@H]3C[C@](C)(O)[C@@H](OC(=O)CCC)CC[C@@](C)(OC(=O)CCC)[C@@H]2O3)[C@](C)(O)[C@@H]1OC(C)=O [SIMPLEXIN D]
[1]
  EC50: > 20 µg/mL
[2]
  EC50: > 20 µg/mL
[3]
  Activity: inactive
[4]
  EC50: 15.3 µg/mL (≈ 23.9 µM)
[5]
  Activity: 37.7%
[6]
  EC50: 14.5 µg/mL (≈ 22.7 µM)

## C=CC(=O)O[C@H]1CC[C@@](C)(OC(=O)CCC)[C@@H]2O[C@H](C[C@]1(C)O)[C@@H]1[C@H]2[C@@H](C(C)C)[C@H](OC(=O)CCC)[C@@H](OC(C)=O)[C@@]1(C)O [SIMPLEXIN E]
[1]
  EC50: 10.7 µg/mL (≈ 17.2 µM)
[2]
  EC50: 17.4 µg/mL (≈ 27.8 µM)
[3]
  Activity: 37.7%
[4]
  EC50: 12.8 µg/mL (≈ 20.4 µM)
[5]
  Activity: 4.8%
[6]
  EC50: 7.19 µg/mL (≈ 11.5 µM)

## CCCC(=O)O[C@]1(C)CC[C@H](OC(C)=O)[C@@](C)(O)C[C@H]2O[C@@H]1[C@@H]1[C@@H](C(C)C)[C@H](O)[C@@H](OC(C)=O)[C@@](C)(O)[C@@H]12 [SIMPLEXIN F]
[1]
  EC50: > 20 µg/mL
[2]
  EC50: > 20 µg/mL
[4]
  EC50: > 20 µg/mL
[6]
  EC50: > 20 µg/mL

## CC(=O)O[C@H]1CC[C@@](C)(OC(C)=O)[C@@H]2O[C@H](C[C@]1(C)O)[C@@H]1[C@H]2[C@@H](C(C)C)[C@H](O)C[C@@]1(C)OC(C)=O [SIMPLEXIN I]
[1]
  EC50: > 20 µg/mL
[2]
  EC50: > 20 µg/mL
[4]
  EC50: > 20 µg/mL
[6]
  EC50: > 20 µg/mL
